Experimental data from ChEMBL document CHEMBL3286129, “Optimization of peptidomimetic boronates bearing a P3 bicyclic scaffold as proteasome inhibitors” (Eur J Med Chem, 2014).
pKi: −log10 of the molar value. The source made the active and inactive calls. The rule behind the calls is not given here.

Tests used:
NCI-H322M = assay: Growth inhibition of human NCI-H322M cells; format: functional
NCI-H522 = assay: Growth inhibition of human NCI-H522 cells; format: functional
COLO 205 = assay: Growth inhibition of human COLO205 cells; format: functional
HT-29 = assay: Growth inhibition of human HT-29 cells; format: functional
SF-268 = assay: Growth inhibition of human SF268 cells; format: functional
[1] = Growth inhibition of human SF295 cells; format: functional; conditions: SF-295
[2] = Growth inhibition of human SF539 cells; format: functional
SNB-19 = assay: Growth inhibition of human SNB19 cells; format: functional
[3] = Growth inhibition of human LOXIMVI cells; format: functional; conditions: LOX IMVI
Malme-3M = assay: Growth inhibition of human MALME-3M cells; format: functional
MDA-MB-435 = assay: Growth inhibition of human MDA-MB-435 cells; format: functional
SK-MEL-5 = assay: Growth inhibition of human SK-MEL-5 cells; format: functional
IGROV-1 = assay: Growth inhibition of human IGROV1 cells; format: functional
[4] = Growth inhibition of human OVCAR4 cells; format: functional
[5] = Growth inhibition of human OVCAR8 cells; format: functional
SK-OV-3 = assay: Growth inhibition of human SKOV3 cells; format: functional
ACHN = assay: Growth inhibition of human ACHN cells; format: functional
SN12C = assay: Growth inhibition of human SN12C cells; format: functional
[6] = Growth inhibition of human UO31 cells; format: functional; conditions: UO-31
DU-145 = assay: Growth inhibition of human DU145 cells; format: functional
MCF7 = assay: Growth inhibition of human MCF7 cells; format: functional
MDA-MB-231 = assay: Growth inhibition of human MDA-MB-231 cells; format: functional
[7] = Growth inhibition of human Hs 578T cells; format: functional
[8] = molecular target: T1, Proteasome Macropain subunit MB1 (Homo sapiens, UniProt P28074); assay: Inhibition of chymotrypsin-like activity of 20S proteasome in human erythrocytes using Suc-Leu-Leu-Val-Tyr-AMC as substrate by fluorescence assay; conditions: read-out: Ki
T1 sequence (P28074 whole entry): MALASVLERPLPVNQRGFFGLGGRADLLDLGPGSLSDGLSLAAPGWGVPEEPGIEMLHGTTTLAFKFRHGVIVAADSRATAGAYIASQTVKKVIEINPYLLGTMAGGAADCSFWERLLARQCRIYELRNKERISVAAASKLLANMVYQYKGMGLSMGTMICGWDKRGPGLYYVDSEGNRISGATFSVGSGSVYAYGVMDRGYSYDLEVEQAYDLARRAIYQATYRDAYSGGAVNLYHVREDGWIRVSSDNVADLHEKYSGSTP

[9] = molecular target: Proteasome Macropain subunit (Homo sapiens) (UniProt P49721); assay: Inhibition of trypsin-like activity of 20S proteasome in human erythrocytes using Boc-Leu-Arg-Arg-AMC as substrate by fluorescence assay; format: cell-based
Sequence of Proteasome Macropain subunit (Homo sapiens) (P49721 whole entry): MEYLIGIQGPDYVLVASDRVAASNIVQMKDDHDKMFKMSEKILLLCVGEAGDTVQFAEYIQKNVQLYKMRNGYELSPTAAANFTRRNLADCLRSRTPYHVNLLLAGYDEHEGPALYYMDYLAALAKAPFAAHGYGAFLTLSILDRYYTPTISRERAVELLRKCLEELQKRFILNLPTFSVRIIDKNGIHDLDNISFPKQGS
Summary of the method: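 Human 20S proteasome 0.0025 mg/mL at 30 °C in 50 mM Tris pH 7.4, 50 mM NaCl, 0.5 mM EDTA, 0.03% SDS, 7.5% DMSO. Varied inhibitor concentrations; AMC release monitored continuously for 10 min, ex 380/em 460 nm. Ki derived from progress-curve IC50 fit.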

Chymotrypsinogen A = Chymotrypsinogen A (Bos taurus, UniProt P00766); assay: Inhibition of bovine pancreatic alpha-chymotrypsin using Suc-Leu-Leu-Val-Tyr-AMC as substrate by fluorescence assay
Summary of the method: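 Enzyme incubated at 20 °C in 50 mM Tris pH 8.0, 100 mM NaCl, 5 mM EDTA, 7.5% DMSO with varied inhibitor concentrations. Substrate hydrolysis followed for 10 min. Ki from progress curves; mean of three determinations.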

[10] = Cytotoxicity against human leukemia cells assessed as cell growth at 10 uM relative to control; format: functional; conditions: read-out: Activity
Summary of the method: (§1)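 Single-concentration screen against a panel of human cancer cell lines. Each value is the mean percent growth across the cell lines of that tumour subpanel.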

[11] = Cytotoxicity against human CNSC cells assessed as cell growth at 10 uM relative to control; format: functional; conditions: read-out: Activity; summary of the method: as §1
[12] = Cytotoxicity against human renal cancer cells assessed as cell growth at 10 uM relative to control; format: functional; conditions: Cancer cell lines, read-out: Activity; summary of the method: as §1
[13] = Cytotoxicity against human breast cancer cells assessed as cell growth at 10 uM relative to control; format: functional; conditions: Cancer cell lines, read-out: Activity; summary of the method: as §1
[14] = Growth inhibition of human MOLT4 cells; format: functional
SR = assay: Growth inhibition of human SR cells; format: functional
HOP-62 = assay: Growth inhibition of human HOP62 cells; format: functional
[15] = Growth inhibition of human HOP92 cells; format: functional
NCI-H226 = assay: Growth inhibition of human NCI-H226 cells; format: functional
[16] = read-out: LC50 (the source's name)

With `CC(C)C[C@H](NC(=O)CCn1ccc2ccccc2c1=O)B(O)O` the GI50 (NCI-H322M) was 76.8 µM, the TGI (NCI-H322M) was > 100 µM and the CC50 (NCI-H322M; [16]) was > 100 µM. The GI50 (NCI-H522) was 2.61 µM, the LC50 (NCI-H522) was > 100 µM and the TGI (NCI-H522) was 8.09 µM. The GI50 (COLO 205) was 5.06 µM, the TGI (COLO 205) was > 100 µM and the CC50 (COLO 205; [16]) was > 100 µM. The GI50 (HT-29) was 3.68 µM, the LC50 (HT-29) was > 100 µM and the TGI (HT-29) was 48.7 µM. For the same compound, the GI50 (SF-268) was 5.69 µM, the LC50 (SF-268) was > 100 µM and the TGI (SF-268) was 30.4 µM. It also gave a GI50 [1] of 3.78 µM, an LC50 [1] of 83.3 µM and a TGI [1] of 19.6 µM. For the same compound, the GI50 ([2]; SF-539) was 1.61 µM, the TGI ([2]; SF-539) was 5.62 µM and the CC50 ([2]; SF-539, read-out: LC50 (the source's name)) was > 100 µM. For the same compound, the GI50 (SNB-19) was 8.02 µM, the TGI (SNB-19) was > 100 µM and the CC50 (SNB-19; [16]) was > 100 µM. The GI50 [3] was 2.11 µM, the TGI [3] was 6.78 µM and the CC50 [3, 16] was > 100 µM. For the same compound, the GI50 (Malme-3M) was 2.58 µM, the TGI (Malme-3M) was 9.89 µM and the CC50 (Malme-3M; [16]) was > 100 µM. The GI50 (MDA-MB-435) was 1.27 µM, the TGI (MDA-MB-435) was 2.81 µM and the CC50 (MDA-MB-435; [16]) was 6.24 µM. For the same compound, the GI50 (SK-MEL-5) was 4.3 µM, the LC50 (concentration killing 50% of cells) (SK-MEL-5) was 83.7 µM and the TGI (SK-MEL-5) was 19 µM. For the same compound, the GI50 (IGROV-1) was 12.3 µM, the LC50 (IGROV-1) was > 100 µM and the TGI (IGROV-1) was > 100 µM. The GI50 ([4]; OVCAR-4) was 17 µM, the TGI ([4]; OVCAR-4) was > 100 µM and the CC50 ([4]; OVCAR-4, read-out: LC50 (the source's name)) was > 100 µM. For the same compound, the GI50 ([5]; OVCAR-8) was 15.3 µM, the TGI ([5]; OVCAR-8) was > 100 µM and the CC50 ([5]; OVCAR-8, read-out: LC50 (the source's name)) was > 100 µM. The GI50 (SK-OV-3) was 4.72 µM, the LC50 (SK-OV-3) was > 100 µM and the TGI (SK-OV-3) was 81.3 µM. The GI50 (ACHN) was 1.75 µM, the TGI (ACHN) was > 100 µM and the CC50 (ACHN; [16]) was > 100 µM. The GI50 (SN12C) was 11.2 µM, the TGI (SN12C) was 55.4 µM and the CC50 (SN12C; [16]) was > 100 µM. The GI50 [6] was 3.92 µM, the LC50 [6] was > 100 µM and the TGI [6] was 35.3 µM. For the same compound, the GI50 (DU-145) was 9.13 µM, the TGI (DU-145) was > 100 µM and the CC50 (DU-145; [16]) was > 100 µM. The GI50 (MCF7) was 4.35 µM, the TGI (MCF7) was > 100 µM and the CC50 (MCF7; [16]) was > 100 µM. For the same compound, the GI50 (MDA-MB-231) was 9.45 µM, the TGI (MDA-MB-231) was 59.3 µM and the CC50 (MDA-MB-231; [16]) was > 100 µM. For the same compound, the GI50 [7] was 3.63 µM, the TGI [7] was 48.7 µM and the CC50 [7, 16] was > 100 µM. For the same compound, the pKi [8] was 7.29, the inhibition [9] was “inactive” and the Ki (Chymotrypsinogen A) was “Not Active”. For the same compound, the growth at 10 µM [10] was 21.1%, the growth at 10 µM [11] was 52% and the growth at 10 µM [12] was 32.3%. For the same compound, the growth at 10 µM [13] was 38.1%, the GI50 ([14]; MOLT-4) was 1.28 µM and the TGI ([14]; MOLT-4) was 5.94 µM. For the same compound, the CC50 ([14]; MOLT-4, read-out: LC50 (the source's name)) was > 100 µM, the GI50 (SR) was 1.7 µM and the TGI (SR) was 28.9 µM. The CC50 (SR; [16]) was > 100 µM, the GI50 (HOP-62) was 4.51 µM and the TGI (HOP-62) was 22.1 µM. It also gave a CC50 (HOP-62; [16]) of 96.4 µM, a GI50 ([15]; HOP-92) of 10.9 µM and a TGI ([15]; HOP-92) of 67.1 µM. The CC50 ([15]; HOP-92, read-out: LC50 (the source's name)) was > 100 µM, the GI50 (NCI-H226) was 1.47 µM and the TGI (NCI-H226) was 3.24 µM. The CC50 (NCI-H226; [16]) was 7.15 µM.
